# Columns and labels:
# Canis familiaris [1] = assay: Compound was tested in vivo in dogs at a dose of 1.0 mg/kg through intravenous route and time at which conduction block at the atrioventricular node prevented atrial pacing was recorded.(Base line value-0); type: functional, Canis lupus familiaris
# Summary of the method: (§1)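 Dogs with myocardial infarction were studied 3-9 days after infarction. They were reanesthetized with pentobarbital, ventilated, and electrodes were placed via thoracotomy; blood gases were monitored. Control ERPs and reproducible inducibility were set by programmed electrical stimulation, then cumulative iv doses were given. Agents were in glass-distilled water or NaOH-neutralized saline (pH 6.7-7.0). Animals were counted per category: NI, nonsustained, sustained, VF, or AV block preventing atrial pacing.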
# Canis familiaris [2] = assay: Compound was tested in vivo in dogs at a dose of 0.1 mg/kg through intravenous route and time at which conduction block at the atrioventricular node prevented atrial pacing was recorded.(Base line value-0); type: functional, Canis lupus familiaris; summary of the method: as §1
# Canis familiaris [3] = assay: Compound was tested in vivo in dogs at a dose of 3.0 mg/kg through intravenous route and time at which ventricular fibrillation was induced was recorded.(Base line value-6); type: functional, Canis lupus familiaris, Cardiac ventricle; conditions: in the assay text read “Base line value-3” for “Base line value-6”; summary of the method: as §1
# Canis familiaris [4] = assay: Conduction time from Q wave to T wave of lead II electrocardiogram was tested in dogs at a dose of 1.0 mg/kg through intravenous administration. (baseline value- 352+/-7); type: functional, Canis lupus familiaris
# Canis familiaris [5] = assay: Compound was tested in vivo in dogs at a dose of 10.0 mg/kg through intravenous route and time at which ventricular fibrillation was induced was recorded.(Base line value-6); type: functional, Canis lupus familiaris, Cardiac ventricle; conditions: in the assay text read “Base line value-3” for “Base line value-6”; summary of the method: as §1
# Canis familiaris [6] = assay: Compound was tested in vivo in dogs at a dose of 10.0 mg/kg through intravenous route and time at which conduction block at the atrioventricular node prevented atrial pacing was recorded.(Base line value-0); type: functional, Canis lupus familiaris; summary of the method: as §1
# Canis familiaris [7] = assay: Compound was tested in vivo in dogs at a dose of 3.0 mg/kg through intravenous route and number of animals in which ventricular arrhythmias were not inducible was recorded.(Base line value-5)
# Canis familiaris [8] = assay: Compound was tested in vivo in dogs at a dose of 10.0 mg/kg through intravenous route and time at which sustained ventricular arrhythmias were induced was recorded.(Base line value-2); type: functional, Canis lupus familiaris, Cardiac ventricle; summary of the method: as §1
# Canis familiaris [9] = assay: Conduction time from the atrium to His bundle was tested in dogs at a dose of 3.0 mg/kg through intravenous administration. (baseline value 73+/-3 ); type: functional, Canis lupus familiaris
# Oryctolagus cuniculus [10] = organism: Oryctolagus cuniculus; assay: Tested for force of contraction measured in mg at a pacing rate of 2 Hz in vitro with rabbit heart tissue preparations.; type: functional
# Summary of the method: (§2)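 Isolated rabbit heart tissues, all from one heart, each its own baseline; 2 h equilibration, perfusate changed every 15 min, basal stimulation 2 Hz between measurements. Exposed to 10^-7, 10^-6 and 10^-5 M drug, 15 min each; values reported at 10^-5 M as percent change from baseline. Drug solutions prepared daily in glass-distilled water. Force and rate recorded on polygraph.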
# Canis familiaris [11] = assay: Conduction time for ventricular refractory period of the second premature stimulus was tested in dogs at a dose of 10 mg/kg through intravenous administration. (baseline value- 123+/-4); type: functional, Canis lupus familiaris, Cardiac ventricle
# Oryctolagus cuniculus [12] = organism: Oryctolagus cuniculus; assay: Tested for effective refractory period measured at a pacing rate of 1 Hz in vitro with rabbit heart tissue preparations.; type: functional; summary of the method: as §2
# Canis familiaris [13] = assay: Conduction time from the atrium to His bundle was tested in dogs at a dose of 10.0 mg/kg through intravenous administration. (baseline value- 73+/-3 ); type: functional, Canis lupus familiaris
# Canis familiaris [14] = assay: Compound was tested in vivo in dogs at a dose of 1.0 mg/kg through intravenous route and time at which sustained ventricular arrhythmias were induced was recorded.(Base line value-2); type: functional, Canis lupus familiaris, Cardiac ventricle; summary of the method: as §1
# Oryctolagus cuniculus [15] = organism: Oryctolagus cuniculus; assay: Tested for rate automaticity measured in beats per minute from unpaced right atria of rabbit heart.; type: functional; summary of the method: as §2
# Canis familiaris [16] = assay: Compound was tested in vivo in dogs at a dose of 0.3 mg/kg through intravenous route and time at which conduction block at the atrioventricular node prevented atrial pacing was recorded.(Base line value-0); type: functional, Canis lupus familiaris; summary of the method: as §1
# Canis familiaris [17] = assay: Compound was tested in vivo in dogs at a dose of 3.0 mg/kg through intravenous route and time at which sustained ventricular arrhythmias were induced was recorded.(Base line value-2); type: functional, Canis lupus familiaris, Cardiac ventricle; summary of the method: as §1
# Canis familiaris [18] = assay: Conduction time from Q wave to T wave of lead II electrocardiogram was tested in dogs at a dose of 10 mg/kg through intravenous administration. (baseline value- 352+/-7); type: functional, Canis lupus familiaris
# Canis familiaris [19] = assay: Conduction time for ventricular refractory period of the first premature stimulus was tested in dogs at a dose of 1.0 mg/kg through intravenous administration. (baseline value- 137+/-4); type: functional, Canis lupus familiaris, Cardiac ventricle
# Canis familiaris [20] = assay: Conduction time from Q wave to T wave of lead II electrocardiogram was tested in dogs at a dose of 3.0 mg/kg through intravenous administration. (baseline value- 352+/-7); type: functional, Canis lupus familiaris
# Canis familiaris [21] = assay: Compound was tested in vivo in dogs at a dose of 10 mg/kg through intravenous route and time at which ventricular arrhythmias were not indicible was recorded.(Base line value-5); type: functional, Canis lupus familiaris, Cardiac ventricle; summary of the method: as §1
# Canis familiaris [22] = assay: Conduction time for ventricular refractory period of the first premature stimulus was tested in dogs at a dose of 10.0 mg/kg through intravenous administration. (baseline value- 137+/-4); type: functional, Canis lupus familiaris, Cardiac ventricle
# Canis familiaris [23] = assay: Conduction time for ventricular refractory period of the second premature stimulus was tested in dogs at a dose of 1.0 mg/kg through intravenous administration. (baseline value- 123+/-4); type: functional, Canis lupus familiaris, Cardiac ventricle
# Canis familiaris [24] = assay: Conduction time from the His bundle to the onset of ventricular depolarizations was tested in dogs at a dose of 1.0 mg/kg through intravenous administration. (baseline value- 17+/-1 ); type: functional, Canis lupus familiaris, Cardiac ventricle
# Oryctolagus cuniculus [25] = organism: Oryctolagus cuniculus; assay: Tested for conduction time measured at a pacing rate of 1 Hz in vitro with rabbit heart tissue preparations.; type: functional; summary of the method: as §2
# Canis familiaris [26] = assay: Conduction time from the His bundle to the onset of ventricular depolarizations was tested in dogs at a dose of 3.0 mg/kg through intravenous administration. (baseline value- 17+/-1 ); type: functional, Canis lupus familiaris, Cardiac ventricle
# Canis familiaris [27] = assay: Compound was tested in vivo in dogs at a dose of 1.0 mg/kg through intravenous route and time at which ventricular arrhythmias were not indicible was recorded.(Base line value-5); type: functional, Canis lupus familiaris, Cardiac ventricle; summary of the method: as §1
# Canis familiaris [28] = assay: Conduction time for ventricular refractory period of the first premature stimulus was tested in dogs at a dose of 3.0 mg/kg through intravenous administration. (baseline value- 137+/-4); type: functional, Canis lupus familiaris, Cardiac ventricle
# Canis familiaris [29] = assay: Compound was tested in vivo in dogs at a dose of 10.0 mg/kg through intravenous route and time at which nonsustained ventricular arrhythmias were induced was recorded.(Base line value-1); type: functional, Canis lupus familiaris, Cardiac ventricle; summary of the method: as §1
# Canis familiaris [30] = assay: Compound was tested in vivo in dogs at a dose of 3.0 mg/kg through intravenous route and time at which conduction block at the atrioventricular node prevented atrial pacing was recorded.(Base line value-0); type: functional, Canis lupus familiaris; summary of the method: as §1
# Canis familiaris [31] = assay: Conduction time for ventricular refractory period of the second premature stimulus was tested in dogs at a dose of 3.0 mg/kg through intravenous administration. (baseline value- 123+/-4); type: functional, Canis lupus familiaris, Cardiac ventricle
# Oryctolagus cuniculus [32] = organism: Oryctolagus cuniculus; assay: Tested for effective refractory period measured at a pacing rate of 3 Hz in vitro with rabbit heart tissue preparations.; type: functional; set-up: unit: %; summary of the method: as §2
# Canis familiaris [33] = assay: Compound was tested in vivo in dogs at a dose of 3.0 mg/kg through intravenous route and time at which nonsustained ventricular arrhythmias were induced was recorded.(Base line value-1); type: functional, Canis lupus familiaris, Cardiac ventricle; conditions: in the assay text read “Base line value-0” for “Base line value-1”; summary of the method: as §1
# Canis familiaris [34] = assay: Conduction time from the atrium to His bundle was tested in dogs at a dose of 1.0 mg/kg through intravenous administration. (baseline value- 73+/-3 ); type: functional, Canis lupus familiaris
# Canis familiaris [35] = assay: Compound was tested in vivo in dogs at a dose of 1.0 mg/kg through intravenous route and time at which nonsustained ventricular arrhythmias were induced was recorded.(Base line value-0); type: functional, Canis lupus familiaris, Cardiac ventricle; summary of the method: as §1
# Canis familiaris [36] = assay: Conduction time from the His bundle to the onset of ventricular depolarizations was tested in dogs at a dose of 10.0 mg/kg through intravenous administration. (baseline value- 17+/-1 ); type: functional, Canis lupus familiaris, Cardiac ventricle
# Canis familiaris [37] = assay: Compound was tested in vivo in dogs at a dose of 1.0 mg/kg through intravenous route and time at which ventricular fibrillation was induced was recorded.(Base line value-3); type: functional, Canis lupus familiaris, Cardiac ventricle; summary of the method: as §1
smiles,measurement,setting,value
CC(C)NCC(O)c1ccc(NS(C)(=O)=O)cc1.Cl (configuration not stated) [SOTALOL HYDROCHLORIDE],Time,Canis familiaris [1],0 animals
same,Time,Canis familiaris [2],0 animals
same,Time,Canis familiaris [3],0 animals
same,Time,Canis familiaris [4],197 ms
same,Time,Canis familiaris [5],0 animals
same,Time,Canis familiaris [6],4 animals
same,Number of animals not inducible,Canis familiaris [7],7 animals
same,Time,Canis familiaris [8],0 animals
same,Time,Canis familiaris [9],90 ms
same,FOC,Oryctolagus cuniculus [10],6
same,Time,Canis familiaris [11],141 ms
same,ERP1,Oryctolagus cuniculus [12],7.3
same,Time,Canis familiaris [13],107 ms
same,Time,Canis familiaris [14],2 animals
same,Rate,Oryctolagus cuniculus [15],-10
same,Time,Canis familiaris [16],0 animals
same,Time,Canis familiaris [17],1 animals
same,Time,Canis familiaris [18],181 ms
same,Time,Canis familiaris [19],145 ms
same,Time,Canis familiaris [20],197 ms
same,Time,Canis familiaris [21],5 animals
same,Time,Canis familiaris [22],157 ms
same,Time,Canis familiaris [23],126 ms
same,Time,Canis familiaris [24],40 ms
same,CT1,Oryctolagus cuniculus [25],-11.7
same,Time,Canis familiaris [26],39 ms
same,Time,Canis familiaris [27],8 animals
same,Time,Canis familiaris [28],152 ms
same,Time,Canis familiaris [29],1 animals
same,Time,Canis familiaris [30],0 animals
same,Time,Canis familiaris [31],138 ms
same,ERP3,Oryctolagus cuniculus [32],4.9
same,Time,Canis familiaris [33],2 animals
same,Time,Canis familiaris [34],77 ms
same,Time,Canis familiaris [35],0 animals
same,Time,Canis familiaris [36],42 ms
same,Time,Canis familiaris [37],0 animals
